Calls of active or inactive are those of the source. The calls are words filed in the database; no cut-off is given here.
Key:
[1] = test system: Rattus norvegicus; assay: Ex vivo inhibition of DPP4 in Sprague-Dawley rat plasma at 1 mg/kg, po after 6 hrs; type: functional
Procedure, shortened: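 Male SD rats, 6–7 weeks old, fasted at least 8 h, given a single oral dose of 1 mg/kg in 0.5% methylcellulose. Jugular blood taken before dosing and up to 10 h after. Plasma mixed 1:1 with 60 µM Gly-Pro-AMC. Initial rate taken from AMC fluorescence (ex 355/em 460 nm) at 37 °C. Percent inhibition calculated against basal activity.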

[2] = Drug level in blood of Sprague-Dawley rat at 1 mg/kg, po after 0.25 hrs in absence of glucuronidase; type: ADME, organism-based; parameters: dose 1 mg/kg, route oral; settings: read-out: Drug uptake
Procedure, shortened: (§1)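 Male SD rats, fasted 24 h, given a single oral dose of 1 mg/kg as a solution in 0.5% methylcellulose. Blood drawn from the jugular vein. Plasma protein precipitated with acetonitrile, supernatant evaporated and reconstituted in mobile phase, then analysed by LC/MS/MS with no β-glucuronidase/arylsulfatase step.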

[3] = Drug level in blood of Sprague-Dawley rat at 1 mg/kg, po after 6 hrs in absence of glucuronidase; type: ADME, organism-based; parameters: dose 1 mg/kg, route oral; settings: read-out: Drug uptake; procedure, shortened: as §1
[4] = Stability in Tris buffer at pH 7.4; type: physicochemical
Procedure, shortened: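 Compound at 1 mg/mL in 100 mM Tris buffer, pH 7.4, held at room temperature. Remaining parent measured by LC/MS peak area at 0, 2, 6 and 24 h. Half-life obtained from a linear first-order fit of log(peak area/time-zero area) against time.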

[5] = Drug level in blood of Sprague-Dawley rat at 1 mg/kg, po after 2 hrs in absence of glucuronidase; type: ADME, organism-based; parameters: dose 1 mg/kg, route oral; settings: read-out: Drug uptake; procedure, shortened: as §1
[6] = species: Rattus norvegicus; assay: animal or person; settings: Sprague-Dawley, Plasma, po, 10 h, read-out: Inhibition
[7] = target: Dipeptidyl peptidase 4 (Rattus norvegicus) (UniProt P14740); assay: Inhibition of DPP4 in rat liver microsomes in presence of UDPGA; settings: Microsome
Sequence of Dipeptidyl peptidase 4 (Rattus norvegicus) (P14740 whole entry, looked up): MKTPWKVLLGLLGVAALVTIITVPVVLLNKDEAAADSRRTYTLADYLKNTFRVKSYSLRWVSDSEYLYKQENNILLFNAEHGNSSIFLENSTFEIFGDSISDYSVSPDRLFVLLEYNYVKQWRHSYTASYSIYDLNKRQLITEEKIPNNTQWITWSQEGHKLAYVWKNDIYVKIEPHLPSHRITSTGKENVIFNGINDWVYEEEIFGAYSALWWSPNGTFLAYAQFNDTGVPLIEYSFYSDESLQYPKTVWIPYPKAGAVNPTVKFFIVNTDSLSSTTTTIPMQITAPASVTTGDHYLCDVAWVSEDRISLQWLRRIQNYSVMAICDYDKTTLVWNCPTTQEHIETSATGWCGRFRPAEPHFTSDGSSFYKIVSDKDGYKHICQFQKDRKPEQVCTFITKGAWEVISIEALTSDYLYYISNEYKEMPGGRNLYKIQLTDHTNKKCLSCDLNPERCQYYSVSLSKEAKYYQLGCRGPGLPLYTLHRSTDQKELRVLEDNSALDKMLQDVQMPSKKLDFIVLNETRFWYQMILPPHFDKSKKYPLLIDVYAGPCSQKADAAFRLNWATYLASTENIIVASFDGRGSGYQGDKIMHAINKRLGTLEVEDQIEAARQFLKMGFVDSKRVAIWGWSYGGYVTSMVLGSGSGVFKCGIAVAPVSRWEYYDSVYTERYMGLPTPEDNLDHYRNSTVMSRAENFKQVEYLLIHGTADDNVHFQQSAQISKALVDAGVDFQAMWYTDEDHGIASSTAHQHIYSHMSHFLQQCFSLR

[8] = Oral bioavailability in Sprague-Dawley rat at 10 mg/5 ml/kg, po; type: ADME, organism-based; settings: in vivo, 10 mg/kg
Procedure, shortened: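 Male SD rats, 5–7 weeks old, fasted 24 h. Oral dose 10 mg/5 mL/kg in 0.5% methylcellulose compared with iv bolus of 0.3 mg/2 mL/kg in saline via jugular vein. Plasma sampled from 0 to 24 h and measured by LC/MS/MS. F calculated from dose-normalised AUC ratio, po over iv.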

[9] = test system: Rattus norvegicus; assay: Effect on plasma glucose level in orally dosed Sprague-Dawley rat by OGTT assay; type: functional, organism-based
Procedure, shortened: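 Male SD rats (400–460 g) fasted at least 20 h. Vehicle (0.5% methylcellulose) or drug at 0.01, 0.03 or 0.1 mg/kg given po at −30 min, then oral glucose 1 g/kg at 0 min. Tail blood taken at −5, 5, 10, 15, 30, 60 and 120 min. Plasma glucose read by glucose oxidase–peroxidase dye method. Mean ± SE, n = 8; Student's t-test vs vehicle.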

[10] = Oral bioavailability in Sprague-Dawley rat at 1 mg/5 ml/kg, po; type: ADME, organism-based; settings: in vivo, 1 mg/kg
Procedure, shortened: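 Male SD rats, 5–7 weeks old, fasted 24 h, n = 3 per route. Oral dose 1 mg/5 mL/kg in 0.5% methylcellulose. Slow iv bolus of 0.3 mg/2 mL/kg in saline via jugular vein. Jugular blood sampled from 0 to 24 h; plasma analysed by LC/MS/MS. F = (AUCpo/Dpo)/(AUCiv/Div) × 100.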

Structure (SMILES)	inhibition in vivo at 1 mg/kg [1]	half-life [4]	other results
CC(C)C[C@@H]1CN[C@H](C(=O)N2CCC[C@H]2C#N)C1	40%		
Cc1cc(C)c([C@@H]2CN[C@H](C(=O)N3CCC[C@H]3C#N)C2)c(C)c1O	39%	40 h	concentration at 0.25 h [2]: 9.7 ng/mL; concentration at 6 h [3]: 0.95 ng/mL; concentration at 2 h [5]: 0.65 ng/mL
N#C[C@@H]1CCCN1C(=O)[C@@H]1CCCN1	20%		
N#C[C@@H]1CCCN1C(=O)[C@@H]1C[C@@H](c2ccccc2)CN1	17%		
CCc1cc(O)cc(C)c1[C@@H]1CN[C@H](C(=O)N2CCC[C@H]2C#N)C1	86%	39 h	
N#C[C@@H]1CCCN1C(=O)[C@@H]1C[C@H](c2ccccc2)CN1	60%		
Cc1cccc(C)c1[C@@H]1CN[C@H](C(=O)N2CCC[C@H]2C#N)C1	91%		
N#C[C@@H]1CCCN1C(=O)[C@@H]1C[C@H](C2CCCCC2)CN1	38%		
COc1cc(O)cc(OC)c1[C@@H]1CN[C@H](C(=O)N2CCC[C@H]2C#N)C1	81%	59 h	inhibition in vivo at 1 mg/kg [6]: 66%
C=C(C)C[C@@H]1CN[C@H](C(=O)N2CCC[C@H]2C#N)C1	27%		
COc1cc(O)cc(C)c1[C@@H]1CN[C@H](C(=O)N2CCC[C@H]2C#N)C1	90%	49 h	concentration at 0.25 h [2]: 0.49 ng/mL; Activity [7]: Active; inhibition in vivo at 1 mg/kg [6]: 73%; bioavailability [8]: 0.1%
C=CC[C@@H]1CN[C@H](C(=O)N2CCC[C@H]2C#N)C1	38%		
N#C[C@@H]1CCCN1C(=O)[C@@H]1C[C@H](c2ccccc2O)CN1	43%	3.2 h	
Cc1ccc(O)c(C)c1[C@@H]1CN[C@H](C(=O)N2CCC[C@H]2C#N)C1	95%	65 h	inhibition in vivo at 1 mg/kg [6]: 83%; Activity [9]: Dose-dependent effect
N#C[C@@H]1CCCN1C(=O)[C@@H]1C[C@H](c2ccc(O)cc2)CN1	85%	21 h	
N#C[C@@H]1CCCN1C(=O)[C@@H]1C[C@H](C2C3CC4CC(C3)CC2C4)CN1 (stereo not given in full)	47%		
CCOc1cc(O)cc(OCC)c1[C@@H]1CN[C@H](C(=O)N2CCC[C@H]2C#N)C1	79%		inhibition in vivo at 1 mg/kg [6]: 50%
CCC[C@@H]1CN[C@H](C(=O)N2CCC[C@H]2C#N)C1	50%		
Cc1cc(O)cc(C)c1[C@@H]1CN[C@H](C(=O)N2CCC[C@H]2C#N)C1	88%	31 h	bioavailability [10]: 3%; inhibition in vivo at 1 mg/kg [6]: 57%
COc1c(O)ccc(C)c1[C@@H]1CN[C@H](C(=O)N2CCC[C@H]2C#N)C1	94%		bioavailability [10]: 2%; inhibition in vivo at 1 mg/kg [6]: 86%
N#C[C@@H]1CCCN1C(=O)[C@@H]1C[C@H](c2cccc(O)c2)CN1	77%	20 h	

Reference: ChEMBL document CHEMBL1147184, “Design and synthesis of long-acting inhibitors of dipeptidyl peptidase IV” (Bioorg Med Chem, 2007)
